Here are results for 40 compounds from ChEMBL document CHEMBL4261634, “Design and optimization of 2,3-dihydrobenzo[b][1,4]dioxine propanoic acids as novel GPR40 agonists with improved pharmacokinetic and safety profiles” (Bioorg Med Chem, 2018).

Structures are written as SMILES. Active and inactive are the calls of the source. The calls are words filed in the database; no cut-off is given here. Where only a bound is given, the exact number is not on record here.

The target in series [1] is T1, Free fatty acid receptor 1 (Homo sapiens, UniProt O14842). As to the kind of experiment: Agonist activity at human GPR40 expressed in human HEK293 cells assessed as increase in intracellular calcium flux after 10 mins by fluorescence assay. Type of series: functional, cell-based. The method in brief: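 Human GPR40 activity read by calcium mobilization to give EC50. Mean ± SD, n = 3.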
T1 sequence (O14842 whole entry): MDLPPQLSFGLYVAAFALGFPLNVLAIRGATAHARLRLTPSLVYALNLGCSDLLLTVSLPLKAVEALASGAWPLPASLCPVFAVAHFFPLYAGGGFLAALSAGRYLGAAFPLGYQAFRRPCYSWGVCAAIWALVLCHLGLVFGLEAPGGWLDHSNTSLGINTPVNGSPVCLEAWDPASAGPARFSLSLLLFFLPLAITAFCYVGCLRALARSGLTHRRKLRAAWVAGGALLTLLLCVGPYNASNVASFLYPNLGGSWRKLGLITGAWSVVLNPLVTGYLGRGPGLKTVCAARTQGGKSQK
Background: A change in cytosolic calcium serves as a functional read-out for many receptors and channels.

Series [2] concerns the target T1, Free fatty acid receptor 1. Kind of series: Agonist activity at human GPR40 expressed in human HEK293 cells assessed as increase in intracellular calcium flux after 10 mins by fluorescence assay relative to linoleic acid. Format: functional, cell-based. The method in brief:
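Human GPR40 activity read by calcium mobilization to give EC50. Emax expressed relative to linoleic acid as 100%. Mean ± SD, n = 3.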

Series [3] is described as follows: Tmax in Sprague-Dawley rat at 10 mg/kg, po by LC-ESI-MS analysis. Format: ADME, organism-based. The settings on record: in vivo. In short, it runs like this:
(§1)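 SD rats dosed orally (3 or 10 mg/kg) or by intravenous injection (1 mg/kg). Plasma PK parameters derived per route: Cmax, AUC0-t, Tmax, t1/2 and F after oral dosing; CL, AUC0-t, MRT, t1/2 and Vdss after iv dosing. Mean ± SD from three independent experiments (n = 3).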

Series [4] has as its system Rattus norvegicus. Kind of series: Antidiabetic activity in Sprague-Dawley rat assessed as reduction in blood glucose excursion at 10 to 20 mg/kg, po administered 60 mins prior to glucose challenge by OGTT. Type of series: functional, organism-based. The method in brief: (§2)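 OGTT in SD rats: compound given orally 60 min before a 3.0 g/kg glucose challenge. Blood glucose followed over time, and AUC0-60min or AUC0-120min calculated versus vehicle group. Mean ± SD, n = 8.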

The subject of series [5] is Rattus norvegicus. As to the kind of experiment: Antidiabetic activity in Sprague-Dawley rat assessed as reduction in blood glucose AUC (0 to 60 mins) at 10 to 20 mg/kg, po administered 60 mins prior to glucose challenge by OGTT. Format: functional, organism-based. In short, it runs like this:
as §2

Series [6] can be described thus: Cmax in Sprague-Dawley rat at 10 mg/kg, po by LC-ESI-MS analysis. Set-up: dose 10 mg/kg, route oral. Type of series: ADME, organism-based. Particulars: in vivo. The method in brief:
as §1

Series [7] has as its system Rattus norvegicus. Kind of series: Antidiabetic activity in Sprague-Dawley rat assessed as reduction in blood glucose AUC (0 to 120 mins) at 10 to 20 mg/kg, po administered 60 mins prior to glucose challenge by OGTT. Format: functional, organism-based. The method in brief:
as §2

Series [8] can be described thus: Elimination half life in Sprague-Dawley rat at 10 mg/kg, po by LC-ESI-MS analysis. Format: ADME, organism-based. Particulars: in vivo, read-out: beta t1/2 (converted). In short, it runs like this:
as §1

A short description of series [9]: AUC (0 to t) in Sprague-Dawley rat at 10 mg/kg, po by LC-ESI-MS analysis. Format: ADME, organism-based. Particulars: in vivo. In short, it runs like this: as §1

By EC50 is commonly meant the midpoint of the concentration-response curve. One may read the Emax as the size of the effect at its maximum, as opposed to the concentration needed. As to `CC#C[C@@H](CC(=O)O)c1ccc(OC[C@H]2COc3c(Cl)cccc3O2)cc1`, the EC50 in series [1] was 0.17 µM. For the same compound, in series [2], the Emax amounted to 81%.
Consider `CC#C[C@@H](CC(=O)O)c1ccc(OC[C@H]2COc3cc(Cl)ccc3O2)cc1`, for which, in series [1], the EC50 stood at 0.11 µM. Further, in series [2], the Emax was 80%.
For `CC#C[C@@H](CC(=O)O)c1ccc(OC[C@H]2COc3cc(Cl)c(Cl)cc3O2)cc1`, in that order: 0.15 µM and 33%.
In the case of `O=C(O)CC(c1ccc(F)cc1)c1ccc(OCC2COc3ccc(Cl)cc3O2)cc1` (stereo not drawn), the EC50 in series [1] was 4.31 µM. Besides, in series [2], the Emax was 83%.
For `CC#CC(CC(=O)O)c1ccc(OCC2COc3ccc(Cl)cc3O2)cc1` (stereo not drawn), in that order: 0.1 µM and 104%.
The corresponding values for `CC#C[C@@H](CC(=O)O)c1ccc(OC[C@H]2COc3ccc(S(C)(=O)=O)cc3O2)cc1` are 27.2 µM and 55%.
For `Cn1nncc1C(CC(=O)O)c1ccc(OCC2COc3ccc(Cl)cc3O2)cc1` (stereo not drawn), in that order: 3.87 µM and 70%.
On to `O=C(O)CCc1ccc(OCC2COc3cc(Br)ccc3O2)cc1F` (stereo not drawn), for which the concentration for a half-maximal effect (EC50) in series [1] was found to be 0.98 µM. Further, the Emax in series [2] came to 67%.
As usually defined, the Tmax is the time at which the peak concentration occurs. For orientation: Cmax means the maximum level reached in the sampled fluid or tissue. As a reminder, the AUC(0-t) is exposure summed from dosing to a finite time, without extrapolation to infinity. The low end stands for low exposure, the high end for high exposure. Regarding `CC#C[C@@H](CC(=O)O)c1ccc(OC[C@H]2COc3ccc(C)cc3O2)cc1`, the Tmax in series [3] worked out at 0.417 h. The result in series [4], in series [5] and in series [7] was Active. Also, in [1], the EC50 amounted to 0.12 µM. This compound also showed a Cmax in series [6] of 23700 ng/mL. The Emax in series [2] was determined as 78%. The half-life in series [8] is 1.79 h. In addition, in [9], the AUC(0-t) worked out at 65.2 µg·h/mL.
In the case of `COc1ccc2c(c1)OC(COc1ccc(CCC(=O)O)c(F)c1)CC2` (stereo not drawn), the EC50 in [1] came out at 2.11 µM. Further, the Emax in [2] is 58%.
For the compound `O=C(O)CC(c1ccncc1)c1ccc(OCC2COc3ccc(Cl)cc3O2)cc1` (stereo not drawn), in series [1], the EC50 was found to be 1.17 µM. In addition, the Emax in series [2] was 62%.
Consider `CCCCC/C=C\C/C=C\CCCCCCCC(=O)O` [LINOLEIC ACID], for which the EC50 in series [1] stood at 4.8 µM.
For the compound `Cn1cncc1C(CC(=O)O)c1ccc(OCC2COc3ccc(Cl)cc3O2)cc1` (stereo not drawn), the 50% effective concentration (EC50) in series [1] amounted to 3.06 µM. Moreover, in [2], the Emax amounted to 62%.
For `O=C(O)CC(c1ccc(OCC2COc3ccc(Cl)cc3O2)cc1)c1cnco1` (stereo not drawn), the concentration giving a half-maximal response (EC50) in [1] came out at 1.03 µM. In addition, the Emax in [2] came to 63%.
`CC#C[C@@H](CC(=O)O)c1ccc(OC[C@H]2COc3ccc(C#N)cc3O2)cc1`: the EC50 in series [1] amounted to 2.1 µM. For the same compound, in series [2], the Emax stood at 60%.
As to `O=C(O)CCc1ccc(OCC2COc3ccc(Br)cc3O2)cc1F` (stereo not drawn), the EC50 in [1] was 2.24 µM. In addition, in series [2], the Emax was 81%.
For `CC#C[C@@H](CC(=O)O)c1ccc(OC[C@H]2COc3ccc(OC(F)(F)F)cc3O2)cc1`, in that order: 0.7 µM and 73%.
For `O=C(O)CC1(c2ccc(OCC3COc4ccc(Cl)cc4O3)cc2)COC1` (stereo not drawn), in that order: 8.06 µM and 66%.
As to `CC#C[C@@H](CC(=O)O)c1ccc(OC[C@@H]2COc3ccc(Cl)cc3O2)cc1`, in series [1], the EC50 was 0.26 µM. The Emax in series [2] was 65%.
In the case of `CS(=O)(=O)CCCOc1ccc2c(c1)OC(COc1ccc(CCC(=O)O)c(F)c1)CC2` (stereo not drawn), the EC50 in series [1] is 36.3 µM. The Emax in series [2] was found to be 38%.
In the case of `COCCOc1ccc2c(c1)OC(COc1ccc(CCC(=O)O)c(F)c1)CC2` (stereo not drawn), the EC50 in series [1] was 2.37 µM. Also, the Emax in series [2] was 36%.
For `CC#C[C@H](CC(=O)O)c1ccc(OC[C@@H]2COc3ccc(Cl)cc3O2)cc1`, in that order: 5.04 µM and 41%.
The corresponding values for `CC#C[C@@H](CC(=O)O)c1ccc(OC[C@H]2COc3ccc(C(=O)N(C)C)cc3O2)cc1` are more than 30 µM and 32%.
In the case of `CC#C[C@@H](CC(=O)O)c1ccc(OC[C@H]2COc3ccc(OC(C)C)cc3O2)cc1`, the concentration for a half-maximal effect (EC50) in series [1] is 0.28 µM. In addition, the Emax in series [2] came to 90%.
The corresponding values for `CC#C[C@@H](CC(=O)O)c1ccc(OC[C@H]2COc3ccc(CO)cc3O2)cc1` are more than 30 µM and 42%.
The corresponding values for `Cn1ccnc1C(CC(=O)O)c1ccc(OCC2COc3ccc(Cl)cc3O2)cc1` (stereo not drawn) are 5.88 µM and 68%.
In the case of `CC#C[C@@H](CC(=O)O)c1ccc(OC[C@H]2COc3ccccc3O2)cc1`, the Tmax in [3] came out at 1.17 h. Moreover, the result in [4], in series [5] and in series [7] was Active. For the same compound, in [1], the EC50 is 0.09 µM. This compound came in with a Cmax in series [6] of 36700 ng/mL. In addition, the Emax in [2] was 70%. In [8], the half-life was 3.14 h. Besides, the exposure AUC(0-t) in [9] came to 275 µg·h/mL.
Regarding `O=C(O)CCc1ccc(NCC2COc3ccc(Cl)cc3O2)cc1F` (stereo not drawn), the EC50 in series [1] is 13.6 µM. Moreover, the Emax in series [2] was 69%.
On to `CC#C[C@@H](CC(=O)O)c1ccc(OC[C@H]2COc3ccc(C(=O)N4CCOCC4)cc3O2)cc1`, for which the EC50 in series [1] was more than 50 µM. Also, the maximal effect (Emax) in [2] stood at 33%.
As to `CC#C[C@@H](CC(=O)O)c1ccc(OC[C@H]2COc3ccc(Br)cc3O2)cc1`, the EC50 in [1] is 0.21 µM. In addition, the Emax in [2] was 69%.
For `O=C(O)CCc1ccc(OCC2COc3ccc(Cl)cc3O2)cc1F` (stereo not drawn), in that order: 0.83 µM and 50%.
On to `COc1ccc2c(c1)OC(COc1ccc(CCC(=O)O)c(F)c1)CO2` (stereo not drawn), for which the EC50 in series [1] came to 1.47 µM. For the same compound, the maximum response (Emax) in series [2] was determined as 80%.
For `CC#C[C@H](CC(=O)O)c1ccc(OC[C@H]2COc3ccc(Cl)cc3O2)cc1`, in that order: 3.4 µM and 47%.
The corresponding values for `CC#C[C@@H](CC(=O)O)c1ccc(OC[C@H]2COc3cccc(Cl)c3O2)cc1` are 0.52 µM and 95%.
As for `CC#C[C@@H](CC(=O)O)c1ccc(OC[C@H]2COc3ccc(F)cc3O2)cc1`, the concentration giving a half-maximal response (EC50) in [1] is 0.21 µM. Further, in series [2], the maximal effect (Emax) turned out to be 86%.
For `CC#C[C@@H](CC(=O)O)c1ccc(OC[C@H]2COc3cc(Br)c(Cl)cc3O2)cc1`, in series [1], the EC50 came to 0.2 µM. In addition, the Emax in series [2] was 82%.
The corresponding values for `CC#C[C@@H](CC(=O)O)c1ccc(OC[C@H]2COc3cc(F)c(Cl)cc3O2)cc1` are 0.21 µM and 46%.
For `CCOC(CC(=O)O)c1ccc(OCC2COc3ccc(Cl)cc3O2)cc1` (stereo not drawn), in that order: 0.64 µM and 46%.
For the compound `CC#C[C@@H](CC(=O)O)c1ccc(OC[C@H]2COc3ccc(OC)cc3O2)cc1`, in [1], the EC50 was found to be 0.13 µM. In series [2], the Emax turned out to be 91%.
Turning to `CC#C[C@@H](CC(=O)O)c1ccc(OC[C@H]2COc3ccc(C(C)=O)cc3O2)cc1`, the EC50 in series [1] was more than 30 µM. The Emax in series [2] stood at 51%.
